Our source for the MIC90 values is ChEMBL document CHEMBL1154956, “Stereospecific synthesis of oximes and oxime ethers of 3-azabicycles: A SAR study towards antimicrobial agents” (2010).

Values after ≈ are worked out from the molar mass of the structure shown. Some results are limits rather than exact numbers.

Assay type in all cases: functional
Test [1] relates to Bacillus subtilis. As to the kind of experiment: Antibacterial activity against Bacillus subtilis by NCCLS broth microdilution method.
For test [2], the system named is Staphylococcus aureus. Kind of test: Antibacterial activity against Staphylococcus aureus by NCCLS broth microdilution method.
Test [3] deals with Klebsiella pneumoniae. Kind of test: Antibacterial activity against Klebsiella pneumoniae by NCCLS broth microdilution method. A general note: Dilution methods test growth across graded concentrations, often in twofold steps.
In test [4] the test system is Pseudomonas aeruginosa. As to the kind of experiment: Antibacterial activity against Pseudomonas aeruginosa by NCCLS broth microdilution method.
For test [5], the system named is Candida albicans. As to the kind of experiment: Antifungal activity against Candida albicans by NCCLS broth microdilution method. The essentials:
(§1)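 MIC90 was taken as the lowest concentration that inhibited 90% of pathogen growth after incubation, reported in μg/mL. Broth dilution followed the NCCLS reference standards: M27-A for yeasts and the proposed standard for conidium-forming filamentous fungi. Fluconazole was the reference drug.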

In test [6] the test system is Candida parapsilosis. As to the kind of experiment: Antifungal activity against Candida parapsilosis by NCCLS broth microdilution method. The essentials:
as §1

The subject of test [7] is Aspergillus niger. Kind of test: Antifungal activity against Aspergillus niger by NCCLS broth microdilution method. The essentials: as §1
Test [8] has as its system Cryptococcus neoformans. Kind of test: Antifungal activity against Cryptococcus neoformans by NCCLS broth microdilution method. In short, it runs like this:
as §1

Where [9] appears, read: Bacillus subtilis, read-out: MIC90.
[10] abbreviates: Staphylococcus aureus, read-out: MIC90.
Where [11] appears, read: Klebsiella pneumoniae, read-out: MIC90.
Where [12] appears, read: Pseudomonas aeruginosa, read-out: MIC90.
The mark [13] stands for this setting: Candida albicans, read-out: MIC90.
Setting [14] is: Lodderomyces parapsilosis, read-out: MIC90.
Where [15] appears, read: Aspergillus niger, read-out: MIC90.
The mark [16] stands for this setting: Cryptococcus neoformans, read-out: MIC90.

As a reminder, the MIC90 is an inhibitory concentration at the 90% level, which refers to growth in some studies and to a panel of isolates in others. For the compound `CO/N=C1\C2CCCC1(C)C(c1ccccc1Br)NC2c1ccccc1Br` (stereo unspecified), the MIC90 in test [1] (setting [9]) was determined as 64 µg/mL (≈ 130 µM); in test [2] (setting [10]), 64 µg/mL (≈ 130 µM); in test [3] (setting [11]), 64 µg/mL (≈ 130 µM); in test [4] (setting [12]) it was 128 µg/mL (≈ 260 µM); in test [5] (setting [13]), 64 µg/mL (≈ 130 µM); in test [6] (setting [14]) it was 32 µg/mL (≈ 65 µM). Further, the MIC90 in test [7] (setting [15]) worked out at 32 µg/mL (≈ 65 µM); in test [8] (setting [16]), 128 µg/mL (≈ 260 µM).
On to `CON=C1C2CC(C)CC1C(c1ccccc1F)NC2c1ccccc1F` (stereo in doubt; 55b), for which the MIC90 was 8 µg/mL (≈ 21.6 µM) in test [1]; 16 µg/mL (≈ 43.2 µM) in test [2]; 16 µg/mL (≈ 43.2 µM) in test [3]; 32 µg/mL (≈ 86.4 µM) in test [4]; 2 µg/mL (≈ 5.4 µM) in test [5]; 2 µg/mL (≈ 5.4 µM) in test [6]. Also, the figures for the MIC90 in test [7] and in test [8] were 2 µg/mL (≈ 5.4 µM) and 4 µg/mL (≈ 10.8 µM), respectively.
As to `CON=C1C2CC(C)CC1C(c1ccccc1F)NC2c1ccccc1F` (stereo in doubt; 55a), the MIC90 in test [1] (setting [9]) is 4 µg/mL (≈ 10.8 µM); in test [2], 2 µg/mL (≈ 5.4 µM); in test [3], 2 µg/mL (≈ 5.4 µM); in test [4], 8 µg/mL (≈ 21.6 µM); in test [5], 8 µg/mL (≈ 21.6 µM); in test [6], 32 µg/mL (≈ 86.4 µM). Besides, the MIC90 in test [7] and in test [8] was 16 µg/mL (≈ 43.2 µM) in each case.
On to `CC1CC2C(=NO)C(C1)C(c1ccccc1Cl)NC2c1ccccc1Cl` (stereo in doubt; 52b), for which the MIC90 in test [1] was 64 µg/mL (≈ 164 µM); in test [2], 16 µg/mL (≈ 41.1 µM); in test [3], 32 µg/mL (≈ 82.2 µM); in test [4], above 128 µg/mL; in test [5] it was 4 µg/mL (≈ 10.3 µM); in test [6] it was 16 µg/mL (≈ 41.1 µM). For the same compound, the MIC90 was 32 µg/mL (≈ 82.2 µM) in test [7] and 64 µg/mL (≈ 164 µM) in test [8].
With `CON=C1C2CC(C)CC1C(c1ccccc1Cl)NC2c1ccccc1Cl` (stereo in doubt; 58a), the MIC90 is 8 µg/mL (≈ 19.8 µM) in test [1]; 4 µg/mL (≈ 9.92 µM) in test [2] (setting [10]); 4 µg/mL (≈ 9.92 µM) in test [3]; 4 µg/mL (≈ 9.92 µM) in test [4]; 8 µg/mL (≈ 19.8 µM) in test [5] (setting [13]); 16 µg/mL (≈ 39.7 µM) in test [6]. For the same compound, the results for the MIC90 in test [7] and in test [8] were 32 µg/mL (≈ 79.3 µM) and 16 µg/mL (≈ 39.7 µM), respectively.
For `CC12CCCC(/C1=N\O)C(c1cccc(F)c1)NC2c1cccc(F)c1` (stereo unspecified), the MIC90 in test [1] (setting [9]) stood at 128 µg/mL (≈ 359 µM); in test [2] (setting [10]), 64 µg/mL (≈ 180 µM); in test [3] (setting [11]), 32 µg/mL (≈ 89.8 µM); in test [4] (setting [12]), 128 µg/mL (≈ 359 µM); in test [5] (setting [13]), 32 µg/mL (≈ 89.8 µM); in test [6] (setting [14]), 64 µg/mL (≈ 180 µM). Further, the MIC90 in test [7] (setting [15]) was 128 µg/mL (≈ 359 µM); in test [8] (setting [16]), above 128 µg/mL.
As to `CC12CCCC(/C1=N\O)C(c1ccccc1F)NC2c1ccccc1F` (stereo unspecified), the MIC90 in test [1] (setting [9]) turned out to be 32 µg/mL (≈ 89.8 µM); in test [2] (setting [10]) it was 8 µg/mL (≈ 22.4 µM); in test [3] (setting [11]), 16 µg/mL (≈ 44.9 µM); in test [4] (setting [12]) it was 32 µg/mL (≈ 89.8 µM); in test [5] (setting [13]), 8 µg/mL (≈ 22.4 µM); in test [6] (setting [14]), 8 µg/mL (≈ 22.4 µM). Also, the MIC90 in test [7] (setting [15]) and in test [8] (setting [16]) was 64 µg/mL (≈ 180 µM) each time.
As for `CO/N=C1\C2CCCC1(C)C(c1ccc(Br)cc1)NC2c1ccc(Br)cc1` (stereo unspecified), the MIC90 in test [1] (setting [9]) was 64 µg/mL (≈ 130 µM); in test [2] (setting [10]), 32 µg/mL (≈ 65 µM); in test [3] (setting [11]) it was 32 µg/mL (≈ 65 µM); in test [4] (setting [12]), above 128 µg/mL; in test [5] (setting [13]) it was 64 µg/mL (≈ 130 µM); in test [6] (setting [14]), 128 µg/mL (≈ 260 µM). Besides, the MIC90 in test [7] (setting [15]) was determined as 32 µg/mL (≈ 65 µM); in test [8] (setting [16]), 64 µg/mL (≈ 130 µM).
Regarding `CC1CC2C(=NO)C(C1)C(c1cccc(Cl)c1)NC2c1cccc(Cl)c1` (stereo unspecified), the MIC90 in test [1] (setting [9]) turned out to be 32 µg/mL (≈ 82.2 µM); in test [2] (setting [10]), 64 µg/mL (≈ 164 µM); in test [3] (setting [11]) it was 32 µg/mL (≈ 82.2 µM); in test [4] (setting [12]), 64 µg/mL (≈ 164 µM); in test [5] (setting [13]), 64 µg/mL (≈ 164 µM); in test [6] (setting [14]), 128 µg/mL (≈ 329 µM). For the same compound, the MIC90 in test [7] (setting [15]) was 64 µg/mL (≈ 164 µM); in test [8] (setting [16]), above 128 µg/mL.
As to `CC12CCCC(/C1=N\O)C(c1ccccc1)NC2c1ccccc1` (stereo unspecified), the MIC90 was above 128 µg/mL in test [1] (setting [9]); 128 µg/mL (≈ 399 µM) in test [2] (setting [10]); above 128 µg/mL in test [3] (setting [11]); above 128 µg/mL in test [4] (setting [12]); above 128 µg/mL in test [5] (setting [13]); above 128 µg/mL in test [6] (setting [14]). In addition, the MIC90 in test [7] (setting [15]) and in test [8] (setting [16]) was above 128 µg/mL throughout.
Take `Cc1ccc(C2NC(c3ccc(C)cc3)C3(C)CCCC2/C3=N\O)cc1` (stereo unspecified): the MIC90 was 128 µg/mL (≈ 367 µM) in test [1] (setting [9]); 128 µg/mL (≈ 367 µM) in test [2] (setting [10]); above 128 µg/mL in test [3] (setting [11]); above 128 µg/mL in test [4] (setting [12]); 128 µg/mL (≈ 367 µM) in test [5] (setting [13]); above 128 µg/mL in test [6] (setting [14]). In addition, the MIC90 stood at 64 µg/mL (≈ 184 µM) in test [7] (setting [15]) and 128 µg/mL (≈ 367 µM) in test [8] (setting [16]).
As for `CON=C1C2CC(C)CC1C(c1cccc(Cl)c1)NC2c1cccc(Cl)c1` (stereo unspecified), the MIC90 in test [1] (setting [9]) stood at 64 µg/mL (≈ 159 µM); in test [2] (setting [10]) it was 32 µg/mL (≈ 79.3 µM); in test [3] (setting [11]), 32 µg/mL (≈ 79.3 µM); in test [4] (setting [12]), 128 µg/mL (≈ 317 µM); in test [5] (setting [13]) it was 16 µg/mL (≈ 39.7 µM); in test [6] (setting [14]), 8 µg/mL (≈ 19.8 µM). The MIC90 in test [7] (setting [15]) and in test [8] (setting [16]) was 32 µg/mL (≈ 79.3 µM) in each case.
